In ChEMBL document CHEMBL5143722, “Antimicrobial Peptides against Multidrug-Resistant Pseudomonas aeruginosa Biofilm from Cystic Fibrosis Patients” (J Med Chem, 2022):
Active and inactive are the calls of the source.

Tests used:
Pseudomonas aeruginosa [1] = assay: Induction of biofilm degradation of Pseudomonas aeruginosa clinical isolate 24 at sub MIC concentration incubated for 1 hr by crystal violet staining analysis; assay type: functional
Summary of the method: (§1)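 Bacteria at 1 × 10^6 CFU/mL in BM2 grown static at 37 °C for 24 h to form biofilm. Wells rinsed of unattached cells, then exposed for 1 h to serial peptide dilutions (1.56–50 μM). Washed, stained with 0.1% crystal violet, A590 read. Biomass given as % of untreated biofilm; no-bacteria wells as blanks. At least three biological repeats.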

Pseudomonas aeruginosa [2] = assay: Inhibition of biofilm formation of Pseudomonas aeruginosa clinical isolate 24 derived from cystic fibrosis patient sputum at 0.78 to 25 uM by crystal violet based staining analysis; assay type: functional, organism-based; details: dose 0.78-25 µM
Summary of the method: (§2)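 CF patient sputum diluted 10-fold with BM2, bacteria added with serial peptide dilutions starting from the highest MIC per isolate. Inoculum suspension 1 × 10^6 CFU/mL. Incubated 24 h at 37 °C without agitation. Unattached cells washed away, then 0.1% crystal violet staining and A590. Biomass given as % of untreated, with no-bacteria blanks.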

Pseudomonas aeruginosa [3] = assay: Induction of biofilm degradation of Pseudomonas aeruginosa clinical isolate 29 at 50 uM incubated for 1 hr by crystal violet staining analysis relative to control; assay type: functional; summary of the method: as §1
Pseudomonas aeruginosa [4] = assay: Antibiofilm activity against Pseudomonas aeruginosa clinical isolate 24 in basal medium 2 at 12.5 to 100 uM incubated for 24 hrs by resazurin staining based microtiter plate method; assay type: functional, organism-based; details: dose 12.5-100 µM
Pseudomonas aeruginosa [5] = assay: Induction of biofilm degradation of Pseudomonas aeruginosa clinical isolate 24 incubated for 1 hr by crystal violet staining analysis relative to control; assay type: functional; details: dose 50.0 µM; summary of the method: as §1
Pseudomonas aeruginosa [6] = assay: Antibiofilm activity against Pseudomonas aeruginosa clinical isolate 25 assessed as inhibition of biofilm formation at sub-inhibitory concentration incubated for 24 hrs by crystal violet staining based microtiter plate method; assay type: functional, organism-based
Summary of the method: (§3)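 Washed overnight cultures in BM2 medium at 1 × 10^6 CFU/mL with 2-fold serial peptide dilutions in a U-bottom 96-well plate. Incubated 24 h at 37 °C without agitation. Unattached cells washed off, then 0.1% crystal violet stain read at 590 nm. No-bacteria blanks. Biomass expressed as % of untreated biofilm. At least three biological repeats.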

Pseudomonas aeruginosa [7] = assay: Induction of biofilm degradation of Pseudomonas aeruginosa clinical isolate 82 at 50 uM incubated for 1 hr by crystal violet staining analysis relative to control; assay type: functional; summary of the method: as §1
Pseudomonas aeruginosa [8] = assay: Antibiofilm activity against Pseudomonas aeruginosa PAO1 in basal medium 2 at 12.5 to 100 uM incubated for 24 hrs by resazurin staining based microtiter plate method; assay type: functional, organism-based; details: dose 12.5-100 µM
Pseudomonas aeruginosa [9] = assay: Antibiofilm activity against Pseudomonas aeruginosa clinical isolate 99 assessed as inhibition of biofilm formation at sub-inhibitory concentration incubated for 24 hrs by crystal violet staining based microtiter plate method; assay type: functional, organism-based; summary of the method: as §3
Pseudomonas aeruginosa [10] = assay: Inhibition of biofilm formation of Pseudomonas aeruginosa PAO1 in patient derived CF-sputum at 0.09 to 3.12 uM by crystal violet based staining analysis; assay type: functional, organism-based; details: dose 0.09-3.12 µM; summary of the method: as §2
Pseudomonas aeruginosa [11] = assay: Antibiofilm activity against Pseudomonas aeruginosa clinical isolate 53 assessed as inhibition of biofilm formation at sub-inhibitory concentration incubated for 24 hrs by crystal violet staining based microtiter plate method; assay type: functional, organism-based; summary of the method: as §3
Pseudomonas aeruginosa [12] = assay: Induction of biofilm degradation of Pseudomonas aeruginosa clinical isolate 59 at 50 uM incubated for 1 hr by crystal violet staining analysis relative to control; assay type: functional
Summary of the method: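 Inoculum of 1 × 10^6 CFU/mL was grown 24 h at 37 °C without agitation to form biofilm. Wells were rinsed of unattached bacteria and exposed for 1 h to serial peptide dilutions (1.56–50 μM). They were then washed, stained with 0.1% crystal violet, and read at 590 nm with no-bacteria blanks. Biomass is given as % of untreated biofilm.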

Pseudomonas aeruginosa [13] = assay: Inhibition of biofilm formation of Pseudomonas aeruginosa clinical isolate 24 derived from cystic fibrosis patient sputum at 0.09 to 3.12 uM by crystal violet based staining analysis; assay type: functional, organism-based; details: dose 0.09-3.12 µM; summary of the method: as §2
Pseudomonas aeruginosa [14] = assay: Induction of biofilm degradation of Pseudomonas aeruginosa clinical isolate 251 at 50 uM incubated for 1 hr by crystal violet staining analysis; assay type: functional; summary of the method: as §1
Pseudomonas aeruginosa [15] = assay: Induction of biofilm degradation of Pseudomonas aeruginosa clinical isolate 238 at 50 uM incubated for 1 hr by crystal violet staining analysis relative to control; assay type: functional; summary of the method: as §1
Pseudomonas aeruginosa [16] = assay: Induction of biofilm degradation of Pseudomonas aeruginosa clinical isolate 172 at 50 uM incubated for 1 hr by crystal violet staining analysis relative to control; assay type: functional; summary of the method: as §1
Pseudomonas aeruginosa [17] = assay: Induction of biofilm degradation of Pseudomonas aeruginosa clinical isolate 40 at 50 uM incubated for 1 hr by crystal violet staining analysis relative to control; assay type: functional; summary of the method: as §1
Pseudomonas aeruginosa [18] = assay: Induction of biofilm degradation of Pseudomonas aeruginosa clinical isolate 52 at 50 uM incubated for 1 hr by crystal violet staining analysis relative to control; assay type: functional; summary of the method: as §1
Pseudomonas aeruginosa [19] = assay: Induction of biofilm degradation of Pseudomonas aeruginosa clinical isolate 40 at sub MIC concentration incubated for 1 hr by crystal violet staining analysis; assay type: functional; summary of the method: as §1
Pseudomonas aeruginosa [20] = assay: Induction of biofilm degradation of Pseudomonas aeruginosa clinical isolate 25 at 50 uM incubated for 1 hr by crystal violet staining analysis relative to control; assay type: functional; summary of the method: as §1
Pseudomonas aeruginosa [21] = assay: Antibiofilm activity against Pseudomonas aeruginosa clinical isolate 24 assessed as inhibition of biofilm formation at sub-inhibitory concentration incubated for 24 hrs by crystal violet staining based microtiter plate method; assay type: functional, organism-based; summary of the method: as §3
Pseudomonas aeruginosa [22] = assay: Induction of biofilm degradation of Pseudomonas aeruginosa clinical isolate 53 at sub MIC concentration incubated for 1 hr by crystal violet staining analysis; assay type: functional; summary of the method: as §1
Pseudomonas aeruginosa [23] = assay: Induction of biofilm degradation of Pseudomonas aeruginosa clinical isolate 995 at 50 uM incubated for 1 hr by crystal violet staining analysis relative to control; assay type: functional; summary of the method: as §1
Pseudomonas aeruginosa [24] = assay: Antibiofilm activity against Pseudomonas aeruginosa clinical isolate 46 assessed as inhibition of biofilm formation at sub-inhibitory concentration incubated for 24 hrs by crystal violet staining based microtiter plate method; assay type: functional, organism-based; summary of the method: as §3
Pseudomonas aeruginosa [25] = assay: Antibiofilm activity against Pseudomonas aeruginosa clinical isolate 629 assessed as inhibition of biofilm formation at sub-inhibitory concentration incubated for 24 hrs by crystal violet staining based microtiter plate method; assay type: functional, organism-based; summary of the method: as §3
Pseudomonas aeruginosa [26] = assay: Induction of biofilm degradation of Pseudomonas aeruginosa clinical isolate 72 at 50 uM incubated for 1 hr by crystal violet staining analysis relative to control; assay type: functional; summary of the method: as §1
Pseudomonas aeruginosa [27] = assay: Antibiofilm activity against Pseudomonas aeruginosa clinical isolate 71 assessed as inhibition of biofilm formation at sub-inhibitory concentration incubated for 24 hrs by crystal violet staining based microtiter plate method; assay type: functional, organism-based; summary of the method: as §3
Pseudomonas aeruginosa [28] = assay: Antibiofilm activity against Pseudomonas aeruginosa clinical isolate 72 assessed as inhibition of biofilm formation at sub-inhibitory concentration incubated for 24 hrs by crystal violet staining based microtiter plate method; assay type: functional, organism-based; summary of the method: as §3
Pseudomonas aeruginosa [29] = assay: Induction of biofilm degradation of Pseudomonas aeruginosa clinical isolate 629 at 50 uM incubated for 1 hr by crystal violet staining analysis relative to control; assay type: functional; summary of the method: as §1
Pseudomonas aeruginosa [30] = assay: Induction of biofilm degradation of Pseudomonas aeruginosa clinical isolate 53 at 50 uM incubated for 1 hr by crystal violet staining analysis relative to control; assay type: functional; summary of the method: as §1
Pseudomonas aeruginosa [31] = assay: Induction of biofilm degradation of Pseudomonas aeruginosa clinical isolate 99 at 50 uM incubated for 1 hr by crystal violet staining analysis relative to control; assay type: functional; summary of the method: as §1
Pseudomonas aeruginosa [32] = assay: Induction of biofilm degradation of Pseudomonas aeruginosa clinical isolate 71 at 50 uM incubated for 1 hr by crystal violet staining analysis relative to control; assay type: functional; summary of the method: as §1
Pseudomonas aeruginosa [33] = assay: Antibiofilm activity against Pseudomonas aeruginosa clinical isolate 46 in basal medium 2 at 12.5 to 100 uM incubated for 24 hrs by resazurin staining based microtiter plate method; assay type: functional, organism-based; details: dose 12.5-100 µM
[34] = tested on: Pseudomonas aeruginosa PAO1; assay: Induction of biofilm degradation of Pseudomonas aeruginosa PAO1 in cystic fibrosis patient sputum at 10 uM incubated for 48 hr by resazurin staining based confocal microscopy analysis
Pseudomonas aeruginosa [35] = assay: Induction of biofilm degradation of Pseudomonas aeruginosa PAO1 at 50 uM incubated for 1 hr by crystal violet staining analysis relative to control; assay type: functional; summary of the method: as §1
Pseudomonas aeruginosa [36] = assay: Induction of biofilm degradation of Pseudomonas aeruginosa clinical isolate 46 at 50 uM incubated for 1 hr by crystal violet staining analysis relative to control; assay type: functional; summary of the method: as §1
Pseudomonas aeruginosa [37] = assay: Induction of biofilm degradation of Pseudomonas aeruginosa clinical isolate 59 at <12.5 uM incubated for 1 hr by crystal violet staining analysis; assay type: functional; summary of the method: as §1
Pseudomonas aeruginosa [38] = assay: Antibiofilm activity against Pseudomonas aeruginosa clinical isolate 82 in basal medium 2 at 12.5 to 100 uM incubated for 24 hrs by resazurin staining based microtiter plate method; assay type: functional, organism-based; details: dose 12.5-100 µM
Pseudomonas aeruginosa [39] = assay: Inhibition of biofilm formation of Pseudomonas aeruginosa clinical isolate 82 derived from cystic fibrosis patient sputum at 0.09 to 3.12 uM by crystal violet based staining analysis; assay type: functional, organism-based; details: dose 0.09-3.12 µM; summary of the method: as §2

CC(C)C[C@H](NC(=O)[C@H](CC(C)C)NC(=O)[C@H](CC(C)C)NC(=O)[C@H](CC(C)C)NC(=O)[C@H](CCCCN)NC(=O)[C@H](CCCCN)NC(=O)[C@H](CCCCN)NC(=O)[C@H](CCCCN)NC(=O)[C@H](CCCCN)NC(=O)[C@H](CCCCN)NC(=O)[C@H](CC(C)C)NC(=O)[C@H](CC(C)C)NC(=O)[C@H](CC(C)C)NC(=O)[C@H](CC(C)C)NC(=O)[C@@H](N)CC(C)C)C(N)=O
60%: Activity (Pseudomonas aeruginosa [3]) | Activity (Pseudomonas aeruginosa [5]) | Activity (Pseudomonas aeruginosa [7]) | Activity (Pseudomonas aeruginosa [14]) | Activity (Pseudomonas aeruginosa [15]) | Activity (Pseudomonas aeruginosa [16]) | Activity (Pseudomonas aeruginosa [17]) | Activity (Pseudomonas aeruginosa [18]) | Activity (Pseudomonas aeruginosa [20]) | Activity (Pseudomonas aeruginosa [23]) | Activity (Pseudomonas aeruginosa [26]) | Activity (Pseudomonas aeruginosa [29]) | Activity (Pseudomonas aeruginosa [30]) | Activity (Pseudomonas aeruginosa [31]) | Activity (Pseudomonas aeruginosa [32]) | Activity (Pseudomonas aeruginosa [35]) | Activity (Pseudomonas aeruginosa [36])
40%: Activity (Pseudomonas aeruginosa [12])
active: Activity (Pseudomonas aeruginosa [1]) | inhibition (Pseudomonas aeruginosa [2]) | Activity (Pseudomonas aeruginosa [4]) | inhibition (Pseudomonas aeruginosa [6]) | Activity (Pseudomonas aeruginosa [8]) | inhibition (Pseudomonas aeruginosa [9]) | inhibition (Pseudomonas aeruginosa [10]) | inhibition (Pseudomonas aeruginosa [11]) | inhibition (Pseudomonas aeruginosa [13]) | Activity (Pseudomonas aeruginosa [19]) | inhibition (Pseudomonas aeruginosa [21]) | Activity (Pseudomonas aeruginosa [22]) | inhibition (Pseudomonas aeruginosa [24]) | inhibition (Pseudomonas aeruginosa [25]) | inhibition (Pseudomonas aeruginosa [27]) | inhibition (Pseudomonas aeruginosa [28]) | Activity (Pseudomonas aeruginosa [33]) | Activity [34] | Activity (Pseudomonas aeruginosa [37]) | Activity (Pseudomonas aeruginosa [38]) | inhibition (Pseudomonas aeruginosa [39])
